According to ChEMBL document CHEMBL1833877, “Antinociceptive properties of bergenin” (J Nat Prod, 2011):
Calls of active or inactive are those of the source.

Assays:
Format in all cases: functional, organism-based
Design in all cases: dose 10 mg/kg
Mus musculus [1] = assay: Antinociceptive activity in mouse assessed as inhibition of acetic acid-induced abdominal constrictions at 10 mg/kg, ip administered 40 mins before acetic acid challenge measured for 30 mins; conditions: Abdomen
Summary of the method: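 Dosing was ip in 2% DMSO/saline 40 min before ip acetic acid (0.8% v/v, 10 mL/kg). Writhes (abdominal contraction with hind-limb stretching) were counted over 0–30 min. n = 6 mice/group, means ± SEM, ANOVA with Tukey.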

Mus musculus [2] = assay: Antinociceptive activity against formalin-induced pain in mouse assessed as paw licking during early phase (0 to 10 mins) at 10 mg/kg, ip administered 40 mins before formalin challenge
Summary of the method: (§1)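 Mice were acclimated 30 min in an observation chamber, then given 20 μL of 2.5% formalin sc into the dorsal hind paw. Dosing was ip (2% DMSO/saline vehicle) 40 min beforehand. Time spent licking the injected paw was scored over 0–10 min and 10–60 min. n = 6/group, means ± SEM, ANOVA with Tukey.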

Mus musculus [3] = assay: Antinociceptive activity against formalin-induced pain in mouse assessed as paw licking during late phase (10 to 60 mins) at 10 mg/kg, ip administered 40 mins before formalin challenge; summary of the method: as §1

Measured: Activity

COc1ccc2c(c1)c(CC(=O)O)c(C)n2C(=O)c1ccc(Cl)cc1
active: Mus musculus [1] | Mus musculus [2] | Mus musculus [3]
